# The list is not random: actives were taken first. Their share in the collection is about 3.6%.
# IMP-1 inh-1 = blocks Pseudomonas aeruginosa IMP-1 metallo-beta-lactamase; purified IMP-1, nitrocefin hydrolysis, epi-absorbance fluorescence; inhibition, % at 5.6 µM; 0.45% of 290,000 active; AID 1556;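 active = inhibition above the mean plus 3 SD of all compounds in the same screening run, cut at about 4.5% in these data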;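 note: 0% = IMP-1 with DMSO and 100% = DMSO wells lacking enzyme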
#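 assay system = purified recombinant IMP-1 metallo-beta-lactamase enzyme | schedule = 15 min preincubation plus 25 min reaction at 25 °C | signal = Epi-absorbance fluorescence, 480 nm excitation, 530 nm emission | read-out basis = percent inhibition from optical density relative to buffer-blank wells | controls = IMP-1 with DMSO as 0%, enzyme-free DMSO as 100%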
# PAFAH2 inh = inhibitors of human PAFAH2; Q99487; recombinant PAFAH2, FP-rhodamine activity probe, fluorescence polarization; inhibition, % at 3.39 µM; 0.99% of 340,000 active; AID 492956;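 active = inhibition above the mean over all tested compounds plus 3 SD, cut at about 30% in these data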;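 note: inhibitors block probe labeling of enzyme so polarization drops; 0% = enzyme with DMSO and 100% = wells lacking PAFAH2 protein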
# pPAFAH FP inh = inhibitors of human plasma PAF acetylhydrolase (pPAFAH); Q13093; 1.5% of 330,000 active; inhibition, % at 3.39 µM; recombinant pPAFAH, FP-rhodamine probe fluorescence polarization;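 active = inhibition above the mean inhibition across the screen plus 3 SD, cut at about 25% in these data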;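 note: inhibitors block binding of the rhodamine activity-based probe so polarization drops; 0% = enzyme with DMSO and 100% = wells lacking pPAFAH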
# PAFAH1B3 FP inh = inhibitors of human PAFAH1B3; Q15102; recombinant PAFAH1B3, FP-rhodamine probe, fluorescence polarization; inhibition, % at 3.39 µM; AID 492972; 0.28% of 340,000 active;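 active = inhibition above the screen-wide average of all tested compounds plus 3 SD, cut at about 25% in these data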;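 note: 0% = enzyme with DMSO only and 100% = wells lacking PAFAH1B3 protein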
# Target sequence (Q15102 whole entry, looked up): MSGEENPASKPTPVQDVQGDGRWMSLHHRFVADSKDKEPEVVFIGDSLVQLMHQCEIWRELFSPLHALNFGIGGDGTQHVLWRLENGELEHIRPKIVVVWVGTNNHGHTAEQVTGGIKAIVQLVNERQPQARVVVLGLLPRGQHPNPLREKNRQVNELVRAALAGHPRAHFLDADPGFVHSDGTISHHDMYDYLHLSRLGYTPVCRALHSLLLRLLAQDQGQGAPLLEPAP
# VIM-2 inh = blocks Pseudomonas aeruginosa VIM-2 metallo-beta-lactamase; purified VIM-2, nitrocefin hydrolysis, epi-absorbance fluorescence; inhibition, % at 5.6 µM; 0.89% of 290,000 active; AID 1527;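 active = inhibition above the mean of all tested compounds plus 3 SD, cutoff set per screening run, cut at about 7.5% in these data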;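 note: red hydrolysis product quenches plate fluorescence so inhibitors raise well fluorescence; 0% = enzyme with DMSO and 100% = DMSO without enzyme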
# PAFAH1B2 inh = inhibitors of human PAFAH1B2. inhibition, % at 3.39 µM. recombinant PAFAH1B2, FP-rhodamine activity probe, fluorescence polarization. 1.2% of 340,000 active. P68402;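 active = inhibition above the mean of all tested compounds plus 3 SD, cut at about 24% in these data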;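 note: 0% = enzyme with DMSO and 100% = wells lacking PAFAH1B2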
# Target sequence (P68402 whole entry, looked up): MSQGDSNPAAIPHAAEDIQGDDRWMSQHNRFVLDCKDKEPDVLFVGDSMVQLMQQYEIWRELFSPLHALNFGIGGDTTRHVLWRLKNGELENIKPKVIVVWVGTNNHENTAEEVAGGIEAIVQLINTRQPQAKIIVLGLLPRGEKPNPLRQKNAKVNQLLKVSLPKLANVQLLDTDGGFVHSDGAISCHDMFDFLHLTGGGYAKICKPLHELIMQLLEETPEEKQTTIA
# IMP-1 inh-2 = blocks IMP-1 metallo-beta-lactamase in VIM-2 selectivity screen | shares compounds with VIM-2 inh | purified IMP-1, nitrocefin hydrolysis, epi-absorbance fluorescence | inhibition, % at 5.6 µM | 1,300 tested, under 10 active | AID 1856; call rule not given here;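 note: 0% = enzyme with vehicle and 100% = vehicle without enzyme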
# VIM-2 FRET ctr = counter-screen for VIM-2 inhibitors: epi-absorbance artifacts via FRET. shares compounds with VIM-2 inh. purified VIM-2, CCF2 FRET substrate hydrolysis. inhibition, % at 5.6 µM. 23% of 1,300 active. AID 1857;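 active = inhibition above the mean of all tested compounds plus 3 SD, cut at about 19% in these data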;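 note: 0% = VIM-2 plus DMSO and 100% = no enzyme wells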
# TEM-1 inh = TEM-1 inhibition, counter-screen for VIM-2 inhibitors; shares compounds with VIM-2 inh; Purified TEM-1, nitrocefin hydrolysis, epi-absorbance fluorescence; inhibition, % at 5.6 µM; 3% of 1,300 active;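 active = inhibition above that campaign's mean inhibition plus 3 SD, cut at about 0.46% in these data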;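 note: 0% = TEM-1 with DMSO and 100% = TEM-1 with 100 µM potassium clavulanate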
# VIM-2 inh conf = confirmation of P. aeruginosa VIM-2 metallo-beta-lactamase inhibitors; shares compounds with VIM-2 inh; purified VIM-2, nitrocefin hydrolysis, epi-absorbance; inhibition, % at 5.6 µM; 96% of 1,300 active; AID 2187;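 active = inhibition of the VIM-2 beta-lactamase enzyme above about 11% from the earlier first-round screen, limit read from the data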;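 note: 0% = VIM-2 with DMSO and 100% = buffer wells without enzyme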
# * hit, by the source's call; . = not tested or not shown.
SMILES,IMP-1 inh-1,PAFAH2 inh,pPAFAH FP inh,PAFAH1B3 FP inh,VIM-2 inh,PAFAH1B2 inh,IMP-1 inh-2,VIM-2 FRET ctr,TEM-1 inh,VIM-2 inh conf
Cn1nccc1C(=O)NC1CCCc2c1cnn2-c1ccc(C(C)(C)C)cc1 (configuration not stated),-4,5,16,0,-4,-3,.,.,.,.
CN(CC(=O)Nc1ccc(N2CCOCC2)cc1)C(=O)Cc1ccccc1,.,2,1,7,.,2,.,.,.,.
COc1ccccc1-c1nc(C#N)c(NCCCn2ccnc2)o1,-1,4,5,6,18*,7,-4,-6,-5,35*
Cc1ccc(NC(=O)COC(=O)c2oc3ccccc3c2C)cc1S(=O)(=O)N1CCOCC1,.,23,.,3,.,1,.,.,.,.
CCN1CCN(C(=O)CSc2cc(=O)n(C)c3ccccc23)CC1,-3,-1,-1,-2,37*,0,-2,-2,-5,56*
O=C(COc1ccc2c(c1)oc(=O)c1ccccc12)NCCN1CCOCC1,2,2,-8,3,19*,1,-3,1,-6,27*
COc1ccc(Cn2c(=O)[nH]c3cc(C(=O)Nc4ccc(N5CCN(C)CC5)cc4)ccc32)cc1,-2,-46,2,-1,16*,8,-2,-5,-5,42*
O=C(c1ccc(S(=O)(=O)Nc2ccccc2F)cc1)N1CCN(c2ccccn2)CC1,.,-2,3,5,.,2,.,.,.,.
COc1ccc(-c2ccc3c(c2)S(=O)(=O)c2cccc(C(=O)NCc4cc(C)oc4C(F)(F)F)c2C3=O)cc1OC,.,-1,9,15,.,1,.,.,.,.
CCc1cc2c(CN3CCN(C)CC3)cc(=O)oc2cc1O,1,5,3,3,16*,-3,-1,-16,1.1*,31*
COc1ccc(Nc2c3c(nc4ccccc24)CCC3)c(OC)c1,0,-4,2,5,19*,3,-5,-3,-8,22*
C=CCn1c(SCC(=O)Nc2cc(C)on2)nnc1-c1ccccc1OC,.,-4,3,3,.,3,.,.,.,.
COc1ccccc1N1CCN(C2CCCN(C(=O)c3cccc(-c4ccco4)c3)C2)CC1 (configuration not stated),-2,0,0,12,1,3,.,.,.,.
CCCCn1c(N)c(-c2nc3ccccc3o2)c2c([N+](=O)[O-])nn(C)c(=O)c21,-4,18,7,10,-4,-2,.,.,.,.
CN1CCN(c2ccc(NC(=O)c3cccc(OCc4ccccc4)c3)cc2)CC1,-1,3,12,7,12*,4,-3,0,-5,28*
O=S(=O)(Nc1cccc(-c2cn3c(n2)SCC3)c1)c1ccccc1,0,4,24,9,2,3,.,.,.,.
CCCN1CCN(CCCNC(=O)c2cc3c(=O)n(C)c4ccccc4c3n2C)CC1,-5,-4,-4,-5,16*,8,-3,4,-5,30*
O=c1oc2cc(O[C@@H]3OC[C@@H](O)[C@H](O)[C@H]3O)ccc2c2ccccc12,-2,-9,3,13,16*,2,-2,-3,-5,28*
CN(C)c1cccc(C(=O)NNC(=O)CSc2ccccc2)c1,-2,6,9,-5,-1,10,.,.,.,.
COc1ccc2c(c1OC)C(=O)OC2,0,0,4,-1,0,1,.,.,.,.
Cc1ccccc1OCC(=O)NCCCNC(=O)c1ccco1,-1,1,4,5,-3,8,.,.,.,.
COc1cnc(-c2ccccn2)nc1N(C)c1ccccc1,-5,3,12,6,37*,2,-4,-35,-3,47*

# Compound activity (PubChem)
